Calls of active or inactive are those of the source. The rule behind the calls is not given here.
Assays:
[1] = molecular target: Eukaryotic translation initiation factor 2-alpha kinase 1 (Mus musculus) (UniProt Q9Z2R9); test: Activation of HRI in mouse KLN cells transfected with 5'UTR of ATF-4 mRNA fused firefly luciferase mRNA and 5'UTR lacking uORF fused renila luciferase mRNA assessed as increase in eIF2alpha phosphorylation by measuring ratio of firefly luciferase to renila luciferase after 16 hrs; type: cell-based
Eukaryotic translation initiation factor 2-alpha kinase 1 (Mus musculus), sequence (Q9Z2R9 whole entry, the tested form may be a part): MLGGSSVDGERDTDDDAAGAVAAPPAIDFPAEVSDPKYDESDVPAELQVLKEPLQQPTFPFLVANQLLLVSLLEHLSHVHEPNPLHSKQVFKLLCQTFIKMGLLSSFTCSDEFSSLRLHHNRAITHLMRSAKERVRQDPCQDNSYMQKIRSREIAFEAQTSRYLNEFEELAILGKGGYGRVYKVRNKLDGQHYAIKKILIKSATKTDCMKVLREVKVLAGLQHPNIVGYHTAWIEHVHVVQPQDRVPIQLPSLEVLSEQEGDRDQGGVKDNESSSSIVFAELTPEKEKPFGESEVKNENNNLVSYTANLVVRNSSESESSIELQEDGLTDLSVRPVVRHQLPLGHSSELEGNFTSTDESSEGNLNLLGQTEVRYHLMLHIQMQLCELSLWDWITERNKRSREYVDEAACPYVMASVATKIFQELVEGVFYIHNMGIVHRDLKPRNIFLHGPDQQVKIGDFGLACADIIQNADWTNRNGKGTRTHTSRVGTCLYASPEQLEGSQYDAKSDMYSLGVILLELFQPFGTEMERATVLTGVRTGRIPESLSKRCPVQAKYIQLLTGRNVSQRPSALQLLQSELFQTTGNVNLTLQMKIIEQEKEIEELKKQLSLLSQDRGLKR

[2] = Effect on beta actin protein expression in human CRL2813 cells at 5 uM after 8 hrs by Western blot analysis; type: ADME, cell-based; conditions: crl2813, 8 h
Outline: (§1)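 CRL-2813 cells at 70% confluence in serum-containing, antibiotic-free medium; treated at 5 μM for 8 h. Lysed in M-PER on ice for 30 min, equal protein by BCA, SDS-PAGE and immunoblot for CHOP, cyclin D1 and β-actin. Blots representative of three independent experiments.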

[3] = Antiproliferative activity against human CRL2813 cells after 5 days by sulforhodamine B assay; type: functional, cell-based; conditions: CRL2813, 120 h
Outline: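 CRL-2813 melanoma cells grown 5 days with 0.5–20 μM compound, then fixed in cold 10% TCA and stained with sulforhodamine B. Bound dye measured. Growth % = 100×(T−T0)/(C−T0), with T0 at time zero. IC50 is the concentration giving 50% growth inhibition.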

[4] = molecular target: Eukaryotic translation initiation factor 2-alpha kinase 1 (Homo sapiens) (UniProt Q9BQI3); test: Activation of HRI in human CRL2813 cells assessed as increase in eIF2alpha phosphorylation at 5 uM after 2 hrs by Western blot analysis; type: cell-based
Eukaryotic translation initiation factor 2-alpha kinase 1 (Homo sapiens), sequence (Q9BQI3 whole entry, the tested form may be a part): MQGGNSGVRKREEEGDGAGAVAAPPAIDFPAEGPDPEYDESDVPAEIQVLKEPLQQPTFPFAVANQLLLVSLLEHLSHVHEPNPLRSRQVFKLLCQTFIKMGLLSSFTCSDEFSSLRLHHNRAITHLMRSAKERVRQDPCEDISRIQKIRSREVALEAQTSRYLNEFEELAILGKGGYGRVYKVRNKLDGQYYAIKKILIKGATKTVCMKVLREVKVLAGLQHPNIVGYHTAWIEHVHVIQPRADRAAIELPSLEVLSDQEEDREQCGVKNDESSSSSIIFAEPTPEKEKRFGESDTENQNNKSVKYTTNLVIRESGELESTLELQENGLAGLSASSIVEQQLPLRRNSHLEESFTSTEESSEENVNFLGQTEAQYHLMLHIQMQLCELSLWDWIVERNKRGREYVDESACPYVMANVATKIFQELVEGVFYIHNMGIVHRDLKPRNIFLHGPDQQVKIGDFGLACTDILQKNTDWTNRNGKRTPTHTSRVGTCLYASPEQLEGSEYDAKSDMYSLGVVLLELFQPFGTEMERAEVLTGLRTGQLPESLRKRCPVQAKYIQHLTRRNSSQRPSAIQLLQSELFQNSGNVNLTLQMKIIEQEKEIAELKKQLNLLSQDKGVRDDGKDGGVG
Outline: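 Adherent CRL-2813 melanoma cells exposed to 5 μM for 2 h. Lysates immunoblotted with anti-phosphoserine-51 eIF2α and anti-total eIF2α antibodies after BCA normalization and SDS-PAGE. Gels representative of three independent experiments.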

[5] = molecular target: Eukaryotic translation initiation factor 2-alpha kinase 1 (Homo sapiens) (UniProt Q9BQI3); test: Activation of HRI in human CRL2813cells assessed as decrease in cyclin D1 protein expression at 5 uM after 8 hrs by Western blot analysis; outline: as §1
[6] = molecular target: Eukaryotic translation initiation factor 2-alpha kinase 1 (Homo sapiens) (UniProt Q9BQI3); test: Activation of HRI in human CRL2813 cells assessed as increase in CHOP protein expression at 5 uM after 8 hrs by Western blot analysis; type: cell-based; outline: as §1
[7] = molecular target: Eukaryotic translation initiation factor 2-alpha kinase 1 (Mus musculus) (UniProt Q9Z2R9); test: Activation of HRI in mouse KLN cells transfected with 5'UTR of ATF-4 mRNA fused firefly luciferase mRNA and 5'UTR lacking uORF fused renila luciferase mRNA assessed as increase in eIF2alpha phosphorylation by measuring ratio of firefly luciferase to renila luciferase at 5 uM after 16 hrs; type: cell-based
[8] = molecular target: Eukaryotic translation initiation factor 2-alpha kinase 1 (Homo sapiens) (UniProt Q9BQI3); test: Activation of HRI in human CRL2813 cells assessed as induction of CHOP mRNA level at 5 uM by real-time PCR relative to 18S RNA; type: cell-based
Outline: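 Fold induction of CHOP mRNA in cells treated at 5 μM, normalized to 18S RNA and expressed relative to DMSO (set to 1). Triplicate samples, three independent experiments, mean ± SEM.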

[9] = molecular target: Eukaryotic translation initiation factor 2-alpha kinase 1 (Mus musculus) (UniProt Q9Z2R9); test: Activation of HRI in mouse KLN cells transfected with 5'UTR of ATF-4 mRNA fused firefly luciferase mRNA and 5'UTR lacking uORF fused renila luciferase mRNA assessed as increase in eIF2alpha phosphorylation by measuring ratio of firefly luciferase to renila luciferase at 1.25 uM after 16 hrs; type: cell-based
[10] = Tmax in NU008 nude mouse xenografted with human CRL2813 cells at 40 mg/kg, ip by LC-MS analysis; type: ADME, organism-based; conditions: in vivo
Outline: (§2)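 Single i.p. dose of 40 mg/kg. Blood sampled before and at 0.5, 1, 2, 4, 6, 24, 48 and 72 h, mixed with 0.1% EDTA. Whole-blood levels quantified by LC-MS/MS (C18 column at 45 °C) against a standard curve. At least three mice per time point, mean ± SEM.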

Mus musculus [11] = test: Induction of eIF2alpha phosphorylation in tumor of NU008 nude mouse xenografted with human CRL2813 cells at 37.5 to 150 mg/kg, ip qd administered for 3 days by Western blot analysis; type: functional, organism-based
Outline: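 Mice bearing ~200 mm3 CRL-2813 xenografts injected on three consecutive days with vehicle or the same doses used in the efficacy study. Tumors excised, lysed and immunoblotted for phosphorylated and total eIF2α.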

CRL2813 = test: Antitumor activity against human CRL2813 cells xenografted in ip dosed NU008 nude mouse assessed as tumor growth inhibition administered qd for 4 days followed by 4 days off and 3 days on for total 28 days; type: functional, organism-based
Outline: (§3)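 Male nude mice injected s.c. with CRL-2813 cells; once tumors reached 100–150 mm3, randomized into groups of nine. Given i.p. q.d. at 150 or 37.5 mg/kg (4 days on, 4 off, 3 on; 28 days total) in NMP/Cremophor EL/water at 1 μl/g. Vehicle controls received the mixture alone. Body weight measured twice weekly; tumors by caliper weekly. Mean ± SEM.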

Mus musculus [12] = test: Cardiotoxicity in NU008 nude mouse xenografted with human CRL2813 cells at 150 mg/kg, ip qd administered for 4 days followed by 4 days off and 3 days on for total 28 days; type: toxicity, organism-based; conditions: in vivo
Outline: (§4)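 Xenograft-bearing nude mice dosed i.p. on the 28-day intermittent schedule (150 or 37.5 mg/kg in NMP/Cremophor EL/water). Euthanized at the end of treatment; organs harvested, fixed and examined histopathologically.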

Mus musculus [13] = test: Neurotoxicity in NU008 nude mouse xenografted with human CRL2813 cells at 150 mg/kg, ip qd administered for 4 days followed by 4 days off and 3 days on for total 28 days; type: toxicity, organism-based; conditions: in vivo; outline: as §4
Mus musculus [14] = test: Toxicity in NU008 nude mouse xenografted with human CRL2813 cells assessed as body weight change at 150 mg/kg, ip qd administered for 4 days followed by 4 days off and 3 days on for total 28 days; type: organism-based; conditions: in vivo; outline: as §3
Mus musculus [15] = test: Toxicity in NU008 nude mouse xenografted with human CRL2813 cells assessed as histopathologic change in bone marrow at 150 mg/kg, ip qd administered for 4 days followed by 4 days off and 3 days on for total 28 days; type: organism-based; conditions: in vivo; outline: as §4
[16] = Antitumor activity against human CRL2813 cells xenografted in NU008 nude mouse assessed as tumor growth inhibition at 150 mg/kg, ip qd administered for 4 days followed by 4 days off and 3 days on for total 28 days relative to control; type: functional; conditions: read-out: TGI; outline: as §3
[17] = Apparent half life in NU008 nude mouse xenografted with human CRL2813 cells at 40 mg/kg, ip by LC-MS analysis; type: ADME, organism-based; conditions: in vivo, read-out: t1/2(app) (converted); outline: as §2
Mus musculus [18] = test: Toxicity in NU008 nude mouse xenografted with human CRL2813 cells assessed as body weight change at 37.5 mg/kg, ip qd administered for 4 days followed by 4 days off and 3 days on for total 28 days; type: organism-based; conditions: in vivo; outline: as §3
Mus musculus [19] = test: Nephrotoxicity in NU008 nude mouse xenografted with human CRL2813 cells at 150 mg/kg, ip qd administered for 4 days followed by 4 days off and 3 days on for total 28 days; type: toxicity, organism-based; conditions: in vivo; outline: as §4
Mus musculus [20] = test: Toxicity in NU008 nude mouse xenografted with human CRL2813 cells assessed as histopathologic change in spleen at 150 mg/kg, ip qd administered for 4 days followed by 4 days off and 3 days on for total 28 days; type: organism-based; conditions: in vivo; outline: as §4
Mus musculus [21] = test: Hepatotoxicity in NU008 nude mouse xenografted with human CRL2813 cells at 150 mg/kg, ip qd administered for 4 days followed by 4 days off and 3 days on for total 28 days; type: toxicity, organism-based; conditions: in vivo; outline: as §4
[22] = Antitumor activity against human CRL2813 cells xenografted in NU008 nude mouse assessed as tumor growth inhibition at 37.5 mg/kg, ip qd administered for 4 days followed by 4 days off and 3 days on for total 28 days relative to control; type: functional; conditions: read-out: TGI; outline: as §3

Q: What does the source list for `O=C(Nc1cc(C(F)(F)F)cc(C(F)(F)F)c1)N[C@H]1CC[C@H](Oc2ccc(C(F)(F)F)cc2)CC1`?
A: Activity [1]: Dose-dependent effect; Activity [2]: Non-Toxic; IC50 [3]: 450 nM; Activity [4]: Active; Activity [5]: Active; Activity [6]: Active; Ratio [7]: 30.7; fold change (FC) [8]: 14.5; Ratio [9]: 8.58

Q: For `O=C(Nc1cccc(OC(F)(F)F)c1)N[C@H]1CC[C@H](Oc2ccc(C(F)(F)F)cc2)CC1`, which Activity [1] is on record?
A: Dose-dependent effect

Q: What about the Activity [2] of the same molecule?
A: Non-Toxic

Q: And the IC50 [3]?
A: 920 nM

Q: And the Activity [4]?
A: Active

Q: And the Activity [5]?
A: Active

Q: And the Activity [6]?
A: Active

Q: And the Ratio [7]?
A: 13.6

Q: And the fold change (FC) [8]?
A: 11.9

Q: What about the Ratio [9] of the same molecule?
A: 5.2

Q: For `N#Cc1ccc(NC(=O)N[C@H]2CC[C@H](Oc3ccc(C(F)(F)F)cc3)CC2)cc1C#N`, which Activity [1] is on record?
A: Dose-dependent effect

Q: What about the Activity [2] of the same molecule?
A: Non-Toxic

Q: And the IC50 [3]?
A: 2010 nM

Q: What about the Activity [4] of the same molecule?
A: Active

Q: And the Activity [5]?
A: Active

Q: What about the Activity [6] of the same molecule?
A: Active

Q: What about the Ratio [7] of the same molecule?
A: 7.75

Q: What about the fold change (FC) [8] of the same molecule?
A: 6.21

Q: And the Ratio [9]?
A: 5.54

Q: Which results are given for `O=C(Nc1cccc(C(F)(F)F)c1)N[C@H]1CC[C@H](Oc2ccc(C(F)(F)F)cc2)CC1`?
A: Activity [1]: Dose-dependent effect; Activity [2]: Non-Toxic; IC50 [3]: 540 nM; Activity [4]: Active; Activity [5]: Active; Activity [6]: Active; Ratio [7]: 10.2; fold change (FC) [8]: 4.72; Ratio [9]: 3.23

Q: Which Tmax [10] does the source give for `N#Cc1cc(NC(=O)N[C@H]2CC[C@H](Oc3ccc(C(F)(F)F)cc3)CC2)cc(C(F)(F)F)c1` here?
A: 6 to 24 h

Q: And the Activity (Mus musculus [11])?
A: Active

Q: What about the TGI (CRL2813) of the same molecule?
A: Dose-dependent effect

Q: And the Activity (Mus musculus [12])?
A: Non-Toxic

Q: And the Activity [1]?
A: Dose-dependent effect

Q: What about the Activity [2] of the same molecule?
A: Non-Toxic

Q: And the Activity (Mus musculus [13])?
A: Non-Toxic

Q: And the Activity (Mus musculus [14])?
A: < 10%

Q: What about the Activity (Mus musculus [15]) of the same molecule?
A: Non-Toxic

Q: And the inhibition in vivo at 150 mg/kg [16]?
A: 90%

Q: And the IC50 [3]?
A: 250 nM

Q: What about the half-life [17] of the same molecule?
A: 40 h

Q: And the Activity [4]?
A: Active

Q: And the Activity [5]?
A: Active

Q: What about the Activity [6] of the same molecule?
A: Active

Q: And the Activity (Mus musculus [18])?
A: < 10%

Q: What about the Activity (Mus musculus [19]) of the same molecule?
A: Non-Toxic

Q: And the Activity (Mus musculus [20])?
A: Non-Toxic

Q: And the Ratio [7]?
A: 13.2

Q: And the Activity (Mus musculus [21])?
A: Non-Toxic

Q: And the inhibition in vivo at 37.5 mg/kg [22]?
A: 50%

Q: What about the fold change (FC) [8] of the same molecule?
A: 9.87

Q: And the Ratio [9]?
A: 5.65

Q: Which Activity [1] does the source give for `N#Cc1ccc(NC(=O)N[C@H]2CC[C@H](Oc3ccc(C(F)(F)F)cc3)CC2)cc1` here?
A: Dose-dependent effect

Q: What about the Activity [2] of the same molecule?
A: Non-Toxic

Q: What about the IC50 [3] of the same molecule?
A: 490 nM

Q: What about the Activity [4] of the same molecule?
A: Active

Q: What about the Activity [5] of the same molecule?
A: Active

Q: What about the Activity [6] of the same molecule?
A: Active

Q: And the Ratio [7]?
A: 11.6

Q: What about the fold change (FC) [8] of the same molecule?
A: 12.8

Q: And the Ratio [9]?
A: 3.38

— ChEMBL document CHEMBL4011623, “Development of 1-((1,4-trans)-4-Aryloxycyclohexyl)-3-arylurea Activators of Heme-Regulated Inhibitor as Selective Activators of the Eukaryotic Initiation Factor 2 Alpha (eIF2α) Phosphorylation Arm of the Integrated Endoplasmic Reticulum Stress Response” (J Med Chem, 2017)
